Reference: ChEMBL document CHEMBL1157776, “Synthesis, topoisomerase I and II inhibitory activity, cytotoxicity, and structure-activity relationship study of hydroxylated 2,4-diphenyl-6-aryl pyridines” (Bioorg Med Chem, 2010)
Structures can show the parent of a compound that is named as a salt.

What was measured:
DU-145 = assay: Cytotoxicity against human DU145 cells after 2 days by automatic ELISA reader system; type: functional, cell-based; conditions: DU-145, 48 h
How it was run: (§1)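 Cells seeded at 2–4 × 10⁴ per well and grown overnight in medium with 10% FBS, 5% CO₂, 37 °C. Compound added on day 2; on day 4 CCK-8 solution added and incubated a further 4 h. Absorbance read at 450 nm and fitted to a four-parameter logistic equation for IC₅₀.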

HCT-15 = assay: Cytotoxicity against human HCT15 cells after 2 days by automatic ELISA reader system; type: functional, cell-based; conditions: HCT-15, 48 h; how it was run: as §1
HL-60 = assay: Cytotoxicity against human HL60 cells after 2 days by automatic ELISA reader system; type: functional, cell-based; conditions: HL-60, 48 h; how it was run: as §1
[1] = molecular target: DNA topoisomerase 2-alpha (Homo sapiens) (UniProt P11388); assay: Inhibition of human recombinant TOP2A-mediated relaxation of supercoiled Escherichia coli pBR322 DNA at 100 uM after 30 mins by transillumination
How it was run: (§2)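 200 ng supercoiled pBR322 with topo II, ± compound, 30 °C for 30 min. Buffer was 10 mM Tris–HCl pH 7.9, 50 mM NaCl, 5 mM MgCl₂, 1 mM EDTA, 1 mM ATP, BSA. Stopped with 7 mM EDTA, then 1% agarose gel in TAE at 25 V for 4 h. Ethidium bromide stain, UV transillumination, supercoiled DNA quantitated.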

[2] = molecular target: DNA topoisomerase 2-alpha (Homo sapiens) (UniProt P11388); assay: Inhibition of human recombinant TOP2A-mediated relaxation of supercoiled Escherichia coli pBR322 DNA at 20 uM after 30 mins by transillumination; how it was run: as §2
[3] = molecular target: T1, DNA topoisomerase 1 (Homo sapiens) (UniProt P11387); assay: Inhibition of human recombinant TOP1-mediated relaxation of supercoiled Escherichia coli pBR322 DNA at 100 uM after 30 mins by transillumination
T1 sequence (whole entry): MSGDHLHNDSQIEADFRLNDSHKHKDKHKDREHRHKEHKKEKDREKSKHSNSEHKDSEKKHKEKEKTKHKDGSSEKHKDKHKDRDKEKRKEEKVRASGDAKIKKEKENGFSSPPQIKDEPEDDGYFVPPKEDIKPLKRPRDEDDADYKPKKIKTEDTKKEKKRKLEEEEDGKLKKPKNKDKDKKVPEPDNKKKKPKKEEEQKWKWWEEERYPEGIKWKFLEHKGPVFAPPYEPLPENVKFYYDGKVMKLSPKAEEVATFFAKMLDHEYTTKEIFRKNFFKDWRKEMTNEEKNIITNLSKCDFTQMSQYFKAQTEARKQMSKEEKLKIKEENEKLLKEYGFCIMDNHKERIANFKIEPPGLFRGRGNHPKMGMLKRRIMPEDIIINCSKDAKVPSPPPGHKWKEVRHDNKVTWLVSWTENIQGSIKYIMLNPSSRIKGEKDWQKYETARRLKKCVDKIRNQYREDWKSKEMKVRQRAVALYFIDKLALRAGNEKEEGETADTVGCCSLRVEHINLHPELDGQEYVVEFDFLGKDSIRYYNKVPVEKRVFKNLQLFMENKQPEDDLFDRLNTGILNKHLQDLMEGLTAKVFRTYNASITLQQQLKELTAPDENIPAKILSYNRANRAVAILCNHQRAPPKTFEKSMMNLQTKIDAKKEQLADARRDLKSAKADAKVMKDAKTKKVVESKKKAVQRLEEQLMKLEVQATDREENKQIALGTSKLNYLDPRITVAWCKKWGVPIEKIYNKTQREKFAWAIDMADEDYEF
How it was run: (§3)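 Relaxation assay: 100 ng supercoiled pBR322 with 0.4 units recombinant human topo I, ± compound (DMSO stocks 20 mM), 37 °C, 30 min. Buffer was 10 mM Tris–HCl pH 7.9, 150 mM NaCl, 0.1% BSA, 1 mM spermidine, 5% glycerol. Stopped with sarcosyl/bromophenol blue/glycerol, then 1% agarose gel in TAE at 15 V for 7 h. Ethidium bromide stain, UV transillumination, bands quantitated by densitometry.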

[4] = molecular target: T1, DNA topoisomerase 1 (Homo sapiens); assay: Inhibition of human recombinant TOP1-mediated relaxation of supercoiled Escherichia coli pBR322 DNA at 20 uM after 30 mins by transillumination; how it was run: as §3
MDA-MB-231 = assay: Cytotoxicity against human MDA-MB-231 cells after 2 days by automatic ELISA reader system; type: functional, cell-based; conditions: MDA-MB-231, 48 h; how it was run: as §1
HeLa = assay: Cytotoxicity against human HeLa cells after 2 days by automatic ELISA reader system; type: functional, cell-based; conditions: 48 h; how it was run: as §1

Chain of DNA topoisomerase 2-alpha (Homo sapiens) (P11388 whole entry): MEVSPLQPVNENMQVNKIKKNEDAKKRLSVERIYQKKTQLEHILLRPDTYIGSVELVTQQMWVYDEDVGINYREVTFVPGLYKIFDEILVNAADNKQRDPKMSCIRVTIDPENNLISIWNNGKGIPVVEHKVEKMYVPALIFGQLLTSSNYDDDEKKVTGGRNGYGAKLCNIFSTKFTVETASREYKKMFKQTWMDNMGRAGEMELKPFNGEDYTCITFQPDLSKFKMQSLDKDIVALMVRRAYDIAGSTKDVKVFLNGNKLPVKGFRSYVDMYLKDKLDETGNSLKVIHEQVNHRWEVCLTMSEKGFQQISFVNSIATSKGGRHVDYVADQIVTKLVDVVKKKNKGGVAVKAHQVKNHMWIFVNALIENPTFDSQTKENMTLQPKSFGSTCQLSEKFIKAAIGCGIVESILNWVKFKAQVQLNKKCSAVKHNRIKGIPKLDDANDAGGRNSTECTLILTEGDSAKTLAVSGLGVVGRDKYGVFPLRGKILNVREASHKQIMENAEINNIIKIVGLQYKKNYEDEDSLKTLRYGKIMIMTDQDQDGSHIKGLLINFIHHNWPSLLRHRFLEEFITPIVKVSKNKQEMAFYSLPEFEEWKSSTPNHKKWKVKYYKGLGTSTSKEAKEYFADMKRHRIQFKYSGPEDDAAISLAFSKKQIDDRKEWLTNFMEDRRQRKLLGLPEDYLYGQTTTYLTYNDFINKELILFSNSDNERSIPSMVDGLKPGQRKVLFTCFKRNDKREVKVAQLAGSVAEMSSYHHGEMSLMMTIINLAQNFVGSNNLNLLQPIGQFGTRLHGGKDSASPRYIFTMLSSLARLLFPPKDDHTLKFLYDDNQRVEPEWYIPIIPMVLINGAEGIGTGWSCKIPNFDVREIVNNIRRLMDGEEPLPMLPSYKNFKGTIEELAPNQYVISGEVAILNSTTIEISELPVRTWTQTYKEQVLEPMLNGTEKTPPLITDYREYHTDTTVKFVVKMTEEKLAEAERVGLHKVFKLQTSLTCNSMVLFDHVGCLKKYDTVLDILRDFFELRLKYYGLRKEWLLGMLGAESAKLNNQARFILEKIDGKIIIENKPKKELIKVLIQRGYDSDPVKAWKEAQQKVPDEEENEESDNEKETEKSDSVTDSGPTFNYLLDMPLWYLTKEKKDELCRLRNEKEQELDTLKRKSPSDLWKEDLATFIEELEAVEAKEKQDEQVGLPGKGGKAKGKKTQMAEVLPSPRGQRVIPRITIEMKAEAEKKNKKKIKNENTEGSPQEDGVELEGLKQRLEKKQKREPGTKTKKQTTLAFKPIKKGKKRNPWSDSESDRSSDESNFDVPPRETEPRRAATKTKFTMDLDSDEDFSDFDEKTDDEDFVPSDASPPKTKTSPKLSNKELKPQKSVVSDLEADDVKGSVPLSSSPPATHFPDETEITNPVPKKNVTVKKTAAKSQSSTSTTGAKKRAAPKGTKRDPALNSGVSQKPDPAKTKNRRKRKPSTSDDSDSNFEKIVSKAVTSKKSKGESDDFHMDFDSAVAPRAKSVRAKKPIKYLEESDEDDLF

| inhibition [1] [%] | inhibition [2] [%] | inhibition [3] [%] | inhibition [4] [%] | SMILES | IC50 (DU-145) [µM] | IC50 (HCT-15) [µM] | IC50 (HL-60) [µM] | IC50 (MDA-MB-231) [µM] | IC50 (HeLa) [µM] |
| --- | --- | --- | --- | --- | --- | --- | --- | --- | --- |
| 42.8 | 32.7 | 60.8 | 0.9 | Oc1cccc(-c2cc(-c3ccccc3)nc(-c3ccncc3)c2)c1 | 18.1 | 18.7 | 12.7 | 12.2 | 15 |
| 35.2 | 10.2 | 18.6 | – | Oc1ccc(-c2cc(-c3ccccc3)cc(-c3ccco3)n2)cc1 | 3.2 | 3.5 | 3.3 | 1.4 | 10.9 |
| 57.5 | 34.7 | 9.1 | 2 | Oc1cccc(-c2cc(-c3ccccc3)nc(-c3cccs3)c2)c1 | 19.7 | 14.1 | 18.9 | 17.7 | 15.3 |
| – | 30.4 | – | – | COc1cc([C@@H]2c3cc4c(cc3[C@@H](O[C@@H]3O[C@@H]5CO[C@@H](C)O[C@H]5[C@H](O)[C@H]3O)[C@H]3COC(=O)[C@H]23)OCO4)cc(OC)c1O [ETOPOSIDE] | 0.5 | – | 1 | 0.7 | 1.4 |
| 18.6 | – | 44 | 0.9 | Oc1ccc(-c2cc(-c3ccccc3)cc(-c3cccnc3)n2)cc1 | 8.4 | 15.1 | 4.1 | 2.2 | 13.6 |
| 76.8 | 33.7 | 0.3 | – | Oc1ccc(-c2cc(-c3ccccc3)cc(-c3ccc(O)cc3)n2)cc1 | 22 | 3 | 5.7 | 6.7 | 3.3 |
| 86.5 | 49 | 67.2 | 10.5 | Oc1cccc(-c2cc(-c3ccccc3)cc(-c3cccc(O)c3)n2)c1 | 24.9 | 18.4 | 16.4 | 12.8 | 13 |
| 42.7 | 12.1 | 0 | – | Oc1ccccc1-c1cc(-c2ccccc2)cc(-c2ccccc2O)n1 | 8 | > 50 | 22.4 | 37.3 | 14.8 |
| 30.2 | 10.3 | 5 | – | Oc1ccc(-c2cc(-c3ccccc3)nc(-c3ccco3)c2)cc1 | 8.6 | 5.1 | 13.7 | 1 | 4.5 |
| 37.1 | 21.3 | 8.1 | 1.5 | Oc1cccc(-c2cc(-c3ccccc3)nc(-c3cccnc3)c2)c1 | 18.9 | 18.4 | 12.6 | 22.8 | 17.5 |
| 35.4 | 1.3 | 4.9 | – | Oc1ccc(-c2cc(-c3ccccc3)cc(-c3cccs3)n2)cc1 | 3.7 | 12.5 | 1.7 | 2.4 | 1.7 |
| 68.2 | 32 | 11.5 | 0 | Oc1cccc(-c2cc(-c3ccccc3)nc(-c3ccccc3)c2)c1 | 17.9 | 17.9 | 13.5 | 19.5 | 15.1 |
| 38.3 | 8.3 | 20.4 | – | Oc1ccc(-c2cc(-c3ccccc3)cc(-c3ccsc3)n2)cc1 | 8.5 | 1.1 | 3.6 | 5.7 | 17.3 |
| 48.1 | 21.3 | 10.8 | 2.8 | Oc1cccc(-c2cc(-c3ccccc3)nc(-c3ccccn3)c2)c1 | 15.5 | 20.9 | 15.1 | 18.7 | 29.8 |
| 51.8 | 37.2 | 75.8 | 6.8 | Oc1cccc(-c2cc(-c3ccccc3)cc(-c3ccsc3)n2)c1 | 11.7 | 7.66 | 10.3 | 12.1 | 13.8 |
| 48.4 | 32 | 12.9 | 0 | Oc1cccc(-c2cc(-c3ccccc3)cc(-c3ccccc3)n2)c1 | 17.9 | 9.95 | 11.5 | 19.3 | 16.1 |
| 51.6 | 38.6 | 10.2 | 0 | Oc1cccc(-c2cc(-c3ccccc3)cc(-c3ccco3)n2)c1 | 14.4 | 13.5 | 9.91 | 13.7 | 9.43 |
| 8.4 | – | 57.5 | 5.8 | Oc1ccc(-c2cc(-c3ccccc3)nc(-c3ccncc3)c2)cc1 | 2.2 | 11.7 | 1.4 | 2.1 | 1.6 |
| 47.5 | 31.1 | 48.8 | 3.5 | Oc1cccc(-c2cc(-c3ccccc3)nc(-c3ccco3)c2)c1 | 34.9 | 13.9 | 24 | 20.8 | 10.9 |
| 31.2 | 3.1 | 1.5 | – | Oc1ccccc1-c1cc(-c2ccccc2)nc(-c2ccco2)c1 | 4.9 | 2.5 | 1.9 | 4.6 | 9.7 |
| 52.6 | 30.8 | 6.9 | 3.2 | Oc1cccc(-c2cc(-c3ccccc3)nc(-c3ccsc3)c2)c1 | 11.7 | 24.6 | 12 | 19 | 14.9 |
| 53.8 | 43.5 | 51.2 | 5.8 | Oc1cccc(-c2cc(-c3ccccc3)cc(-c3cccs3)n2)c1 | 18.9 | 10.8 | 14.1 | 18.1 | 17 |
| – | – | – | – | CC[C@@]1(O)C(=O)OCc2c1cc1n(c2=O)Cc2cc3ccccc3nc2-1 [CAMPTOTHECIN] | 0.4 | 0.5 | 0.1 | 0.3 | 0.4 |
| 27.6 | – | 52.9 | 43.6 | Oc1ccc(-c2cc(-c3ccccc3)cc(-c3ccccc3)n2)cc1 | 3 | 3.7 | 1.4 | 1.3 | 1.7 |
| – | – | – | – | COc1cccc2c1C(=O)c1c(O)c3c(c(O)c1C2=O)C[C@@](O)(C(=O)CO)C[C@@H]3O[C@H]1C[C@H](N)[C@H](O)[C@H](C)O1 [DOXORUBICIN HYDROCHLORIDE] | 1 | 1.2 | 0.7 | 0.4 | – |
| 3.1 | 1.8 | 70.4 | 25.4 | Oc1cccc(-c2cc(-c3ccccc3)cc(-c3ccncc3)n2)c1 | 19.2 | 27.4 | 23.9 | 10.4 | 28.1 |
